Experimental data taken from ChEMBL document CHEMBL4715843, “NO-releasing STAT3 inhibitors suppress BRAF-mutant melanoma growth” (Eur J Med Chem, 2020).
The source made the active and inactive calls. The rule behind the calls is not given here.

Legend:
[1] = target: T1, Signal transducer and activator of transcription 3 (Homo sapiens, UniProt P40763); assay: Inhibition of STAT3 in human SB-590885-resistant 451Lu cells assessed as reduction in PAX3 expression measured after 12 hrs by Western blot analysis; conditions: dose 10-25 µM
Method in brief: (§1)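 451 Lu and MEL 1617 pairs, sensitive and resistant; resistant lines maintained in RPMI with 1 µM PLX4720. Treated with 10 and 25 µM for 12 h versus DMSO. Lysates (60 µg protein, 10% SDS-PAGE) immunoblotted for Ser727- and Tyr705-phospho-STAT3, total STAT3, total PAX3, with actin.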

[2] = target: T1, Signal transducer and activator of transcription 3; assay: Inhibition of STAT3 in human SB-590885-resistant MEL1617 cells assessed as reduction in PAX3 expression at 10 to 25 uM measured after 12 hrs by Western blot analysis; format: cell-based; conditions: dose 10-25 µM; method in brief: as §1
[3] = target: T1, Signal transducer and activator of transcription 3; assay: Inhibition of STAT3 in human SB-590885-sensitive 451Lu cells assessed as reduction in PAX3 expression measured after 12 hrs by Western blot analysis; conditions: dose 10-25 µM; method in brief: as §1
[4] = Drug metabolism in pH 7.4 phosphate buffer assessed as nitric oxide release at 100 uM measured after 48 hrs by Griess reagent based colorimetric method
Method in brief: (§2)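 Compound at 100 µM was held at room temperature in pH 7.4 phosphate buffer with 5 mM DTT and 2% DMSO for 2 or 48 h. Griess reagent was added, and after 30 min absorbance was read at 548 nm. NO release (mol NO/mol compound) was derived from a sodium nitrite calibration curve.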

[5] = target: T1, Signal transducer and activator of transcription 3; assay: Inhibition of STAT3 phosphorylation at S727 residue in human SB-590885-sensitive 451Lu cells measured after 12 hrs by Western blot analysis; conditions: dose 10-25 µM; method in brief: as §1
[6] = target: T1, Signal transducer and activator of transcription 3; assay: Inhibition of STAT3 phosphorylation at Y705 residue in human SB-590885-resistant MEL1617 cells at 10 to 25 uM measured after 12 hrs by Western blot analysis; format: cell-based; conditions: dose 10-25 µM; method in brief: as §1
[7] = Drug metabolism in pH 7.4 phosphate buffer assessed as nitric oxide release at 100 uM measured after 2 hrs by Griess reagent based colorimetric method; method in brief: as §2
[8] = target: T1, Signal transducer and activator of transcription 3; assay: Inhibition of STAT3 phosphorylation at Y705 residue in human SB-590885-sensitive MEL1617 cells at 10 to 25 uM measured after 12 hrs by Western blot analysis; format: cell-based; conditions: dose 10-25 µM; method in brief: as §1
[9] = target: T1, Signal transducer and activator of transcription 3; assay: Inhibition of STAT3 phosphorylation at S727 residue in human SB-590885-sensitive MEL1617 cells at 10 to 25 uM measured after 12 hrs by Western blot analysis; format: cell-based; conditions: dose 10-25 µM; method in brief: as §1
[10] = target: T1, Signal transducer and activator of transcription 3; assay: Inhibition of STAT3 phosphorylation at Y705 residue in human SB-590885-sensitive 451Lu cells measured after 12 hrs by Western blot analysis; conditions: dose 10-25 µM; method in brief: as §1
[11] = target: T1, Signal transducer and activator of transcription 3; assay: Inhibition of STAT3 phosphorylation at Y705 residue in human SB-590885-resistant 451Lu cells measured after 12 hrs by Western blot analysis; conditions: dose 10-25 µM; method in brief: as §1
[12] = target: T1, Signal transducer and activator of transcription 3; assay: Inhibition of STAT3 phosphorylation at S727 residue in human SB-590885-resistant 451Lu cells measured after 12 hrs by Western blot analysis; conditions: dose 10-25 µM; method in brief: as §1
[13] = target: T1, Signal transducer and activator of transcription 3; assay: Inhibition of STAT3 phosphorylation at S727 residue in human SB-590885-resistant MEL1617 cells at 10 to 25 uM measured after 12 hrs by Western blot analysis; format: cell-based; conditions: dose 10-25 µM; method in brief: as §1
[14] = target: T1, Signal transducer and activator of transcription 3; assay: Inhibition of STAT3 in human SB-590885-sensitive MEL1617 cells assessed as reduction in PAX3 expression at 10 to 25 uM measured after 12 hrs by Western blot analysis; format: cell-based; conditions: dose 10-25 µM; method in brief: as §1
A549 = assay: Anticancer activity against human A549 cells assessed as cell growth inhibition at 10 uM measured after 48 hrs by SRB assay; format: functional, cell-based
Method in brief: (§3)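 NCI 60-cell-line screen. Cells in RPMI with 5% FBS were plated at 5,000–40,000 cells/well by doubling time and preincubated 24 h at 37 °C. Compound was added at a single 10 µM for 48 h, then cells were fixed with cold TCA (10% final) and stained with 0.4% SRB. Absorbance at 515 nm gave percent growth versus untreated control and time-zero cells.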

HL-60(TB) = assay: Anticancer activity against human HL-60(TB) cells assessed as cell growth inhibition at 10 uM measured after 48 hrs by SRB assay relative to control; format: functional; conditions: read-out: GI
Method in brief: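 NCI 60-cell-line screen, single dose 10 µM, DMSO stock diluted in complete medium with gentamicin. Cells in RPMI with 5% FBS, plated at density set by doubling time, preincubated 24 h, then exposed 48 h at 37 °C, 5% CO2. TCA fixation, SRB staining, absorbance at 515 nm. Percent growth taken relative to untreated control and time-zero cell number.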

COLO 205 = assay: Anticancer activity against human COLO 205 cells assessed as cell growth inhibition at 10 uM measured after 48 hrs by SRB assay; format: functional, cell-based; method in brief: as §3
T47D = assay: Anticancer activity against human T47D cells assessed as cell growth inhibition at 10 uM measured after 48 hrs by SRB assay relative to control; format: functional; conditions: read-out: GI; method in brief: as §3
RPMI-8226 = assay: Anticancer activity against human RPMI-8226 cells assessed as cell growth inhibition at 10 uM measured after 48 hrs by SRB assay relative to control; format: functional; conditions: read-out: GI; method in brief: as §3
CCRF-CEM = assay: Anticancer activity against human CCRF-CEM cells assessed as cell growth inhibition at 10 uM measured after 48 hrs by SRB assay relative to control; format: functional; conditions: read-out: GI; method in brief: as §3
MOLT-4 = assay: Anticancer activity against human MOLT-4 cells assessed as cell growth inhibition at 10 uM measured after 48 hrs by SRB assay relative to control; format: functional; conditions: read-out: GI; method in brief: as §3
NCI-H522 = assay: Anticancer activity against human NCI-H522 cells assessed as cell growth inhibition at 10 uM measured after 48 hrs by SRB assay; format: functional, cell-based; method in brief: as §3
K562 = assay: Anticancer activity against human K562 cells assessed as cell growth inhibition at 10 uM measured after 48 hrs by SRB assay relative to control; format: functional; conditions: read-out: GI; method in brief: as §3

T1 sequence (P40763 whole entry): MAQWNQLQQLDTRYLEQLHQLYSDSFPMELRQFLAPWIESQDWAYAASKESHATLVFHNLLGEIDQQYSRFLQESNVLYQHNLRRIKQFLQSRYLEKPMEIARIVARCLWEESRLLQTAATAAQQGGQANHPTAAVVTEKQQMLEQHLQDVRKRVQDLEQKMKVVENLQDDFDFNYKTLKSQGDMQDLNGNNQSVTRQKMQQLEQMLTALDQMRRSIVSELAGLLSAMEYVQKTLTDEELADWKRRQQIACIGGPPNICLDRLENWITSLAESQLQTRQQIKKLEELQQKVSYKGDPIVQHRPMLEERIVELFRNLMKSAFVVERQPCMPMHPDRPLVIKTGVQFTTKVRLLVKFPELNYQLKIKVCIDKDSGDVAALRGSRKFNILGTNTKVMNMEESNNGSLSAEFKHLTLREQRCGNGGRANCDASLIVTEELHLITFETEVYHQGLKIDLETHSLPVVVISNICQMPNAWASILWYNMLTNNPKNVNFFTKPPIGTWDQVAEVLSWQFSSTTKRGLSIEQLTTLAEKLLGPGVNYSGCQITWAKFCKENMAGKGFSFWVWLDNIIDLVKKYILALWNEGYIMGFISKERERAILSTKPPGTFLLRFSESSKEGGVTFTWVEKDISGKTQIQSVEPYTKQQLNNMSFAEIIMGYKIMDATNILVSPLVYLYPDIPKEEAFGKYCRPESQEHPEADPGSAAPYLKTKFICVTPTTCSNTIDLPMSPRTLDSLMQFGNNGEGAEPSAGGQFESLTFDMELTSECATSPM

SMILES | inhibition [1] | inhibition [2] | inhibition [3] | Drug metabolism [4] | inhibition [5] | inhibition [6] | Drug metabolism [7] | inhibition [8] | inhibition [9] | inhibition [10] | inhibition [11] | inhibition [12] | inhibition [13] | inhibition [14] | also measured
COc1ccc2nc(-c3ccc(OC)c(OC)c3)cc(-c3nnc(SCC(=O)Nc4ccc(/C(C)=N\O)cc4)n3-c3ccccc3)c2c1 | inactive | inactive | inactive | 30% | inactive | inactive | 15% | inactive | inactive | inactive | inactive | inactive | inactive | inactive | –
C=CCn1c(SCC(=O)Nc2ccc(/C(C)=N\O)cc2)nnc1-c1cc(-c2ccc(OC)cc2)nc2ccccc12 | – | – | – | – | – | – | – | – | – | – | – | – | – | – | growth inhibition (GI) (A549): Active; inhibition of growth at 10 µM (HL-60(TB)): 100%; growth inhibition (GI) (COLO 205): Active; inhibition of growth at 10 µM (T47D): 100%; inhibition of growth at 10 µM (RPMI-8226): 81%; inhibition of growth at 10 µM (CCRF-CEM): 81%; inhibition of growth at 10 µM (MOLT-4): 81%; growth inhibition (GI) (NCI-H522): Active; inhibition of growth at 10 µM (K562): 81%
COc1ccc(-c2cc(-c3nnc(SCC(=O)Nc4ccc(/C(C)=N\O)cc4)n3-c3ccccc3)c3cc(OC)ccc3n2)cc1 | inactive | inactive | inactive | 30% | inactive | inactive | 15% | inactive | inactive | inactive | inactive | inactive | inactive | inactive | –
